T cruzi inh = T. cruzi replication inhibition. T. cruzi beta-gal in NIH3T3, luminescence, 90 h. inhibition, % (test concentration not listed). actives 1.4% (n = 300,000). AID 1885;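 active = mean inhibition across valid replicates above about 55%, limit read from the data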;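 also: signal also drops with host cell toxicity which is not excluded here; higher percent means less beta-gal luminescence so fewer parasites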
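System: NIH/3T3 fibroblasts plus reporter T. cruzi. Medium: DMEM plus 2% FBS. Probe or stimulus: 5000 reporter trypomastigotes per well. Compound: single 50 nL compound addition per well in DMSO. Incubation: co-culture of at least 90 h after 3 h attachment. Detection: GalScreen β-gal luminescence, detergent lysis, 60 min. Evaluation: parasite load inhibition, %.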
NS3 helicase inh = blocks Hepatitis C virus NS3 helicase unwinding; actives 0.56% (n = 290,000); inhibition, % at 10.9 µM; NS3 helicase DNA unwinding, Cy5 molecular beacon fluorescence;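 active = inhibition above the mean of all tested compounds plus 3 SD, set per campaign, cut at about 35% in these data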
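System: Hepatitis C virus NS3 helicase domain fragment enzyme | Reagent: Annealed dual-labelled DNA beacon duplex, ATP-started | Compound dosing: 10.9 µM single point, 0.8% DMSO | Incubation: 1 h reaction at 25 °C, ATP-initiated | Technique: Cy5 fluorescence | Evaluation: Percent inhibition from t60/t0 fluorescence ratio | Benchmarks: Low DMSO, high thioflavine S at 110 µM | Replication: Singlicate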
MEKK3 PB1 HTS = raises or lowers MEK5 binding to the human MEKK3 PB1 domain; Q99759; bead-based flow cytometry, Alexa488-MEK5 binding to MEKK3; actives lie on both sides; 0 = blocked by unlabeled MEK5, 100 = vehicle; binding response (% of control), % at 10 µM; actives 1.4% (n = 290,000); AID 1529;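 active = binding response more than 3 SD above or below the average of its plate-row segment, actives on both sides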;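 also: Alexa488 bead fluorescence after subtracting the streptavidin-only scavenger bead signal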
Target sequence (Q99759 whole entry, looked up, the tested form may be a part): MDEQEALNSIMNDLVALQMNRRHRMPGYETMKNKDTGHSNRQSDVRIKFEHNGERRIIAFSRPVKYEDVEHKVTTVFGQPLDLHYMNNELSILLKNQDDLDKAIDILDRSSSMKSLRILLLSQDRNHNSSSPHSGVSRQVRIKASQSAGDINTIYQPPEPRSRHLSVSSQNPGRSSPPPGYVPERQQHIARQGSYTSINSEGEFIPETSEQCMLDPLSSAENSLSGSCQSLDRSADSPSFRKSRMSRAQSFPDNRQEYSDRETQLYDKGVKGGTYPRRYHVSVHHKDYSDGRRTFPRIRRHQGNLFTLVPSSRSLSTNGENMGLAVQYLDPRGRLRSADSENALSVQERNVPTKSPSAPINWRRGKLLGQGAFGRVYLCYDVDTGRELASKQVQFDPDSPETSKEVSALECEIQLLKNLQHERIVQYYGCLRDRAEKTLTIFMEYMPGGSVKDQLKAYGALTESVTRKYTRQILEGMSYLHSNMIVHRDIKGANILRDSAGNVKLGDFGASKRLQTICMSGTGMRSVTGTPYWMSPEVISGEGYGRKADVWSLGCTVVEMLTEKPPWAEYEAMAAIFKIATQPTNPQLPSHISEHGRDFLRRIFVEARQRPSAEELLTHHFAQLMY
MEKK2wt PB1 HTS = raises or lowers MEK5 binding to wildtype human MEKK2 PB1 domain; bead flow cytometry, Alexa488-MEK5 binding to MEKK2 WT; actives lie on both sides; actives 1.1% (n = 290,000); binding response (% of control), % at 10 µM; Q9Y2U5; in the data active = binding response below about 67% or above about 130%
MEKK2 mut-MEK5 = signal of MEK5 binding to mutant human MEKK2 PB1 domain | percent response, % at 10 µM | bead flow cytometry, Alexa488-MEK5 binding to MEKK2 mutant | actives 0.35% (n = 290,000) | AID 1530; in the data active = percent response above about 24%, passing the limit was not always enough
FID counter = displaces DNA intercalator in HCV helicase counter-screen. actives 0.17% (n = 290,000). DNA fluorescent intercalator displacement, fluorescence. inhibition, % at 7.9 µM; in the data active = inhibition above about 37%;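 also: higher means more ethidium bromide displaced from hairpin DNA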
Large screens that a line does not name were inactive; [ ] = another dose, or the depositor's remark. Most compounds without a hit are left out; they make up all but 4.1% or so of the library.

O=C(O)C1Cc2[nH]cnc2C(c2cccc([N+](=O)[O-])c2)N1 (configuration not stated)	none
Cc1cccc(C(=O)NC(C(=O)Nc2nc(-c3ccccn3)cs2)C(C)C)c1 (configuration not stated)	T cruzi inh 82.3
Cc1ccc(C(C)C)cc1OCC(=O)Nc1ccc(N2CCCCC2)cc1	T cruzi inh 63 (no result: NS3 helicase inh, MEKK3 PB1 HTS, MEKK2wt PB1 HTS, MEKK2 mut-MEK5, FID counter)
CC(C)C(=O)Nc1ccc(NC(=O)c2cccc3c(Br)cccc23)cc1	none
O=C(CCCCCn1c(=S)[nH]c2ccc(N3CCOCC3)cc2c1=O)NC1CCN(Cc2ccccc2)CC1	T cruzi inh 64.5
CC(C)C(=O)N1CCN(c2cc(N3CCN(C)CC3)c(F)cc2[N+](=O)[O-])CC1	T cruzi inh 77
NC(=S)N/N=C/c1ncc(C(F)(F)F)cc1Cl	none
Cc1cc(C)nc(NC(=NCCc2c[nH]c3ccccc23)NC(=O)Nc2ccc(Cl)c(Cl)c2)n1	T cruzi inh 62, MEKK2wt PB1 HTS 49
CN(CC(=O)Nc1ccccc1Cl)C(=O)COC(=O)c1nc(Cl)c(Cl)c(Cl)c1Cl	T cruzi inh inconclusive
O=C1c2ccccc2NC(c2ccc(O)c(O)c2)N1c1ccccc1Cl (configuration not stated)	none
Cc1ccc(CN2C(=O)c3ccccc3Sc3ccc(C(=O)NCCCN4CCOCC4)cc32)cc1	FID counter 37
COc1ccc(CCNC(=S)Nc2ccc(S(=O)(=O)Nc3ncccn3)cc2)cc1OC	none
CCn1c(C)cc(/C=C2\NC(=O)N(Cc3ccc(Cl)cc3)C2=O)c1C	T cruzi inh 55
COc1ccc(CCN2C(=NC(C)=O)SC3CS(=O)(=O)CC32)cc1OC (configuration not stated)	none
CN1CCc2c(sc3c2c(=O)n(-c2ccccc2)c2nnc(SCc4ccccc4)n32)C1	T cruzi inh 70.6
O=C(CC1C(=O)NCCN1CCCc1ccccc1)NCCc1ccccc1F (configuration not stated)	MEKK2wt PB1 HTS 134, MEKK2 mut-MEK5 28
CC(OC(=O)c1ccccc1NCCO)C(=O)NC1CCCCC1C (configuration not stated)	none (no result: NS3 helicase inh, MEKK3 PB1 HTS, MEKK2wt PB1 HTS, MEKK2 mut-MEK5, FID counter)
Cc1cc(Sc2nc(N)ncc2[N+](=O)[O-])ncn1	T cruzi inh 61
Cc1cc2oc(=O)cc(CN3CCN(S(=O)(=O)/C=C/c4ccccc4)CC3)c2cc1C	T cruzi inh 66.2
Cc1ccc(Cl)cc1N1CCN(CC(=O)Nc2ccc(CN3CCCCC3)cc2)CC1	T cruzi inh 55
CN1CCC(NC(=O)Nc2ccc(Br)cc2)CC1	T cruzi inh 61.4
O=C(NC1CCN(Cc2ccccc2)CC1)c1ccc2c(c1)[nH]c(=O)n2Cc1ccc(F)cc1	T cruzi inh 58.1
COC(=O)c1ccc(NC(=O)CNc2ccccc2)cc1	none
COc1ccc(CCC(=O)NNC(=O)c2ccc(OC)cc2)cc1	none
COc1cc(C(=O)NCCNC(=O)C2CCCNC2=O)cc(OC)c1OC (configuration not stated)	none
OC1CCN(Cc2cccc(Oc3ccccc3)c2)CC1	T cruzi inh 67.6
CCn1nc(C)c(CN2CCCC(CO)(Cc3cccc(Cl)c3)C2)c1C (configuration not stated)	T cruzi inh 55.2
NC(=O)c1ccccc1NC(=O)C1CCCO1 (configuration not stated)	none
CCOC(=O)/C(=N/Nc1ccccc1)c1csc(Nc2ccccc2)n1	T cruzi inh 61.5
Oc1c(C(Nc2cccc(C(F)(F)F)c2)c2ccncc2)ccc2cccnc12 (configuration not stated)	T cruzi inh 79
CCC1CCc2sc(C(=O)NCC(c3ccc(OC)cc3)N3CCCC3)cc2C1 (configuration not stated)	T cruzi inh 66 (no result: NS3 helicase inh, MEKK3 PB1 HTS, MEKK2wt PB1 HTS, MEKK2 mut-MEK5, FID counter)
O=C(c1cc(Cl)ccc1OCc1ccccc1)N1CCOCC1	none
Cn1cnc2c(=O)sc3ccccc3c21	none (no result: NS3 helicase inh, MEKK3 PB1 HTS, MEKK2wt PB1 HTS, MEKK2 mut-MEK5, FID counter)
COC(=O)c1sc(N/N=C/c2ccc(C(C)C)cc2)nc1C	T cruzi inh 64
O=C(O)COc1ccc(/C=N/NC(=O)c2ccc(-c3csc(Nc4ccc(Cl)cc4)n3)cc2)cc1	MEKK3 PB1 HTS 60.0[inhibitor]
C=CCc1cccc(/C=N/NC(=O)CNc2cccc3ccccc23)c1O	none
CC1CCC(NC(=O)CSc2nncs2)CC1 (configuration not stated)	none (no result: NS3 helicase inh, MEKK3 PB1 HTS, MEKK2wt PB1 HTS, MEKK2 mut-MEK5, FID counter)
O=C(O)c1cccnc1Sc1ccccc1Cl	MEKK2wt PB1 HTS 29.0
CCOCCCNC(=S)NCCCNc1nc2c(C)cc(C)cc2cc1C#N	none (no result: T cruzi inh)
Cn1c(Cc2ccccc2)nnc1SCC(=O)Nc1ccccc1	none
N#C/C(=C\C=C\c1ccccc1)c1nc(-c2ccc3c(c2)OCO3)cs1	none
COc1ccc(/C=C(/C(=O)c2ccc(Cl)cc2Cl)n2cncn2)cc1	T cruzi inh 62
Cc1ccc2c(c1)c(-c1ccccc1)nc1nnnn12	none
Cc1ccc(-n2ncc(C(=O)Nc3cc(Cl)ccc3Cl)c2C2CCNCC2)cc1	none
Cc1c(C(=O)Nc2ccc(Cl)cc2)c2ccccn2c1C(=O)c1ccc([N+](=O)[O-])cc1	T cruzi inh 65.5
CCc1ccc(N=c2c([N+](=O)[O-])nn(-c3ccc4c(c3)OCCO4)n2O)cc1	T cruzi inh 61.8
CCOC(=O)/C(=N\Nc1ccc(OC)cc1)c1csc(Nc2ccccc2)n1	T cruzi inh 81.2
COc1cc(CNC(=O)c2ccc3oc(C(C)C)nc3c2)cc(OC)c1	none
OC[C@@H](O)[C@@H](O)[C@H](O)[C@H](O)CO	none (no result: NS3 helicase inh, MEKK3 PB1 HTS, MEKK2wt PB1 HTS, MEKK2 mut-MEK5, FID counter)
O=C(CCN1CCN(c2ccccc2)CC1)N/N=C/c1ccc([N+](=O)[O-])o1	T cruzi inh 96
C#CCOCCOCCOCCNc1nc(N2CCN(C(=O)[C@H](CCC(=O)O)n3cc(C(N)CC(C)C)nn3)CC2)nc(N2CCN(C(=O)[C@H](CCC(=O)O)n3cc(C(N)[C@H](C)CC)nn3)CC2)n1 (some centres not stated)	none
CCc1nccn1CCC(=O)NC1CCCc2c1cnn2-c1ccc(F)cc1F (configuration not stated)	MEKK3 PB1 HTS 71[inhibitor], MEKK2wt PB1 HTS 66[inhibitor]
COc1ccc(CN=Cc2[nH]c3ccc(Br)c(Cl)c3c2O)cc1	T cruzi inh 55 (no result: MEKK3 PB1 HTS, MEKK2wt PB1 HTS, MEKK2 mut-MEK5)
COc1ccc(S(=O)(=O)N2CCOc3ccccc32)cc1	none
CC(C)(C)c1ccc(/C=C/C(=O)NC2=NCCS2)cc1	none
c1ccc(CCNc2nc(-c3ccncc3)cs2)cc1	T cruzi inh 83
N=c1c2c(-c3ccccc3)c(-c3ccccc3)n(Cc3ccco3)c2ncn1CCCO	T cruzi inh 64.7
O=[N+]([O-])c1ccc(Sc2nccn2Cc2ccccc2)c([N+](=O)[O-])c1	T cruzi inh 65
C#CCOCCOCCOCCNc1nc(N2CCN(C(=O)[C@H](Cc3cc4ccccc4[nH]3)n3cc(C(N)CC(C)C)nn3)CC2)nc(N2CCN(C(=O)[C@H](CCC(=O)O)n3cc(C(N)[C@H](C)CC)nn3)CC2)n1 (some centres not stated)	none

High-throughput results: PubChem, several laboratories
